This is one part of a sample in which hits are shown more often than they occur.
KDM4C inh = KDM4C (human) demethylase inhibition. GST-KDM4C 2-372, H3K9me3 peptide, LANCE TR-FRET. inhibition, % at 12.5 µM. actives 0.15% (n = 96,000). AID 720574;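 active = mean replicate inhibition above about 25%, with at least 55% of replicates also reaching it, limit read from the data, passing the limit was not always enough; inconclusive = only one of those two conditions met; inactive = neither condition met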
Target sequence (Q9H3R0 2-372 limits assumed): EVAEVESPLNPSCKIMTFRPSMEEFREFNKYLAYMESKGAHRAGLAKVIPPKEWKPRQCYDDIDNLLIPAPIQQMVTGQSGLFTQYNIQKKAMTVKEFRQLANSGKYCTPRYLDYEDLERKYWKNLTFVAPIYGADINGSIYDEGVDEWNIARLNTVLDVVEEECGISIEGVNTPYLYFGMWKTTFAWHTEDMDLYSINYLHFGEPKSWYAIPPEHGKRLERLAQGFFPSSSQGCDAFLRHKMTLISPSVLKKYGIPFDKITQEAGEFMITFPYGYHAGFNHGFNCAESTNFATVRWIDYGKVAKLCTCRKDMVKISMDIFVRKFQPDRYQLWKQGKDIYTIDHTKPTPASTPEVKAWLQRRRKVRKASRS
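System: N-terminal GST-fused human GASC-1 (KDM4C) fragment, residues 2-372 / Amount: 10 nM GST-KDM4C in enzyme reaction / Also added: H3K9me3 peptide with Fe(II)/2OG / Times: 30 min demethylation and 1 h detection at room temperature / Signal: LANCE TR-FRET / Read-out basis: Fall in 671/618 emission ratio as inhibition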
IDH1 mut inh = inhibitors of human IDH1 R132H | IDH1 R132H reductase, diaphorase/resazurin fluorescence, 60 min | inhibition, % at 10 µM | actives 0.18% (n = 70,000) | O75874; in the data active = inhibition above about 34%; inconclusive = no clear call, values can overlap the other calls; inactive = below about 11%
Target sequence (O75874 whole entry R132H): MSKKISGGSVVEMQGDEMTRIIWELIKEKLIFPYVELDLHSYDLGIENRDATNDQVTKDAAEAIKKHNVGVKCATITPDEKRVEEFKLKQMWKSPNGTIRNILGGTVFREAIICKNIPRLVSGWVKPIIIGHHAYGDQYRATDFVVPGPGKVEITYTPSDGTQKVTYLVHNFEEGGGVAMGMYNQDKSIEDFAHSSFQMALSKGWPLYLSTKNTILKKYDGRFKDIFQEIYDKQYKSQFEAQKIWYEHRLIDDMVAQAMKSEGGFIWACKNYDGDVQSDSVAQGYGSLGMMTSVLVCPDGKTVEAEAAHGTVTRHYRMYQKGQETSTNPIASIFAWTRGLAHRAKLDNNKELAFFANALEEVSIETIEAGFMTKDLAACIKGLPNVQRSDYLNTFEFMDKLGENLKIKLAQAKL
T cruzi growth-1 = blocks T. cruzi growth in NIH3T3 culture; T. cruzi beta-gal in NIH3T3, GalScreen luminescence, 90 h; inhibition, % at 8.34 µM; actives 5.9% (n = 77,000);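 active = mean inhibition above about 93%, with at least 55% of replicates each passing it, limit read from the data, passing the limit was not always enough; inconclusive = only one of those two conditions holds; inactive = neither condition holds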
T cruzi growth-2 = blocks T. cruzi growth in NIH3T3 host cells | shares compounds with T cruzi growth-1 | T. cruzi beta-gal in NIH3T3, GalScreen luminescence, 90 h | inhibition, % at 8.35 µM | actives 72% (n = 5,600) | AID 651739;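 active = mean replicate inhibition above about 95% and at least 55% of replicates individually reaching it, limit read from the data; inconclusive = only one of the two criteria is met; inactive = neither criterion is met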
T cruzi growth-3 = Trypanosoma cruzi proliferation inhibition; AID 651740; inhibition, % at 2.09 µM; shares compounds with T cruzi growth-1; actives 21% (n = 5,600); T. cruzi beta-gal in NIH3T3, GalScreen luminescence, 90 h;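 active = mean inhibition above about 95%, with at least 55% of replicates also reaching it, limit read from the data; inconclusive = meets just one of the two conditions; inactive = meets neither condition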
NIH3T3 tox = cytotoxicity in mouse NIH/3T3 fibroblasts. shares compounds with T cruzi growth-1. NIH/3T3 viability, CellTiter-Glo ATP luminescence, 90 h. actives 14% (n = 5,600). cytotoxicity (signal decrease), % at 8.35 µM;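 active = mean signal decrease across replicates above about 35% based on untreated-well scatter, with enough replicates individually passing, limit read from the data; inconclusive = no rule stated though some were filed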
3T3 cytotox 2 = kills mouse NIH/3T3 fibroblasts; shares compounds with T cruzi growth-1; NIH/3T3 viability, CellTiter-Glo ATP luminescence, 90 h; inhibition, % at 24.9 µM; actives 56% (n = 5,600);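 active = mean loss of cell viability signal at or above a set limit, and enough replicates individually reaching it; inconclusive = meets only the mean limit or only the replicate share; inactive = meets neither condition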
Large screens that a line does not name were inactive (follow-up assays come after a bar, where shown).

COc1ccc(S(=O)(=O)n2cc(-c3ccc(C)cc3)c(N)n2)c(OC)c1	none (no result: KDM4C inh, T cruzi growth-1)
O=C(Nc1ccccc1)N1CCCCN2[C@H](C1)[C@H](c1ccc(-c3ccccc3F)cc1)[C@@H]2CO	T cruzi growth-1 113 (no result: IDH1 mut inh) | T cruzi growth-2 108 | T cruzi growth-3 inactive | NIH3T3 tox inactive | 3T3 cytotox 2 inconclusive
COCC#Cc1ccc([C@H]2[C@H]3CN(S(=O)(=O)c4ccccc4C)CCCCN3[C@H]2CO)cc1	none (no result: IDH1 mut inh)
C[C@@H]1CN([C@H](C)CO)C(=O)c2cc(NC(=O)Nc3ccc(C(F)(F)F)cc3)ccc2O[C@@H]1CN(C)S(=O)(=O)c1ccc(F)cc1	none
CNC[C@H]1OCCCC[C@@H](C)Oc2ccc(NC(=O)Cc3ccccc3)cc2C(=O)N([C@@H](C)CO)C[C@H]1C	T cruzi growth-1 inconclusive (no result: IDH1 mut inh) | T cruzi growth-2 inactive | T cruzi growth-3 inactive | NIH3T3 tox inactive | 3T3 cytotox 2 inactive
CC(C)C#Cc1ccc([C@@H]2[C@@H](CO)N3CCCCN(CC4CC4)C[C@H]23)cc1	T cruzi growth-1 108 (no result: IDH1 mut inh) | T cruzi growth-2 108 | T cruzi growth-3 inactive | NIH3T3 tox 36 | 3T3 cytotox 2 90
C[C@@H]1CN([C@@H](C)CO)S(=O)(=O)c2ccc(-c3ccncc3)cc2O[C@@H]1CN(C)C(=O)c1ccc2c(c1)OCO2	none
C[C@@H]1CN([C@H](C)CO)C(=O)Cc2cc(N(C)C)ccc2O[C@@H]1CN(C)Cc1ccc(C(F)(F)F)cc1	none
C[C@@H]1O[C@@H](O[C@H]2[C@@H]3C=CO[C@@H](O[C@@H]4O[C@H](CO)[C@@H](O)[C@H](O)[C@H]4O)[C@@H]3[C@@]3(CO)O[C@@H]23)[C@H](OC(=O)/C=C/c2ccccc2)[C@H](OC(=O)/C=C/c2ccccc2)[C@H]1O	none (no result: KDM4C inh, T cruzi growth-1)
COc1cc(O)c(Oc2cc(C)cc(O)c2C(=O)O)c(CO)c1	none (no result: KDM4C inh, T cruzi growth-1)
CC(C)=CCC[C@H](C)C/C=N/NC(=O)c1ccccn1	none (no result: KDM4C inh, T cruzi growth-1)
C[C@@H](O)C#Cc1ccc([C@@H]2[C@@H](CO)N3CCCCN(C(=O)Nc4ccccc4)C[C@@H]23)cc1	none (no result: IDH1 mut inh)
CNC(=O)C[C@H]1CC[C@@H]2[C@@H](COc3ccc(NC(=O)c4ccc5c(c4)OCO5)cc3C(=O)N2C)O1	T cruzi growth-1 108 (no result: IDH1 mut inh) | T cruzi growth-2 inactive | T cruzi growth-3 inactive | NIH3T3 tox inactive | 3T3 cytotox 2 inactive
C[C@@H]1CCCCO[C@@H](CN(C)C(=O)Nc2ccccc2)[C@H](C)CN([C@@H](C)CO)C(=O)c2cc(N(C)C)ccc2O1	T cruzi growth-1 107 | T cruzi growth-2 inactive | T cruzi growth-3 inactive | NIH3T3 tox inactive | 3T3 cytotox 2 inactive
COc1ccc(S(=O)(=O)N(C)C[C@H]2Oc3ccc(NC(=O)Nc4ccc(C(F)(F)F)cc4)cc3C(=O)N([C@@H](C)CO)C[C@H]2C)cc1	T cruzi growth-1 inconclusive | T cruzi growth-2 99 | T cruzi growth-3 inactive | NIH3T3 tox 45 | 3T3 cytotox 2 81
Cc1ccc2nc(-c3ccccn3)cc(C(=O)NCc3cnn(C)c3)c2c1	none (no result: KDM4C inh, T cruzi growth-1)
C[C@H]1CN([C@@H](C)CO)S(=O)(=O)c2ccc(C3=CCCCC3)cc2O[C@H]1CN(C)Cc1ccccc1	T cruzi growth-1 120 | T cruzi growth-2 inactive | T cruzi growth-3 inactive | NIH3T3 tox 68 | 3T3 cytotox 2 105
C[C@H](CO)N1C[C@H](C)[C@H](CN(C)Cc2ccncc2)Oc2ncc(/C=C/c3ccccc3)cc2C1=O	none
N#Cc1ccc(NC(=O)c2ccc(Br)o2)cc1	none (no result: KDM4C inh, T cruzi growth-1)
C[C@@H]1CN([C@H](C)CO)S(=O)(=O)c2ccc(-c3ccncc3)cc2O[C@@H]1CN(C)C(=O)c1ccc2c(c1)OCO2	none
O=C(c1ccccc1)N1CC[C@H]2[C@H](CO)Nc3ccc(-c4ccccc4F)cc3[C@H]21	T cruzi growth-1 108.4 (no result: IDH1 mut inh) | T cruzi growth-2 97.7 | T cruzi growth-3 inactive | NIH3T3 tox inactive | 3T3 cytotox 2 inactive
COC(=O)c1ccccc1NC(=O)C1=C(C)NC(=S)NC1c1ccc(OC2CCCC2)c(OC)c1 (stereo not given)	none (no result: KDM4C inh, T cruzi growth-1)
COCC(=O)N1[C@H](CO)[C@@H](c2ccc(C#CCC3CCCC3)cc2)[C@@H]1C#N	none (no result: IDH1 mut inh)
OC[C@@H]1[C@@H](c2ccc(/C=C/c3ccccc3)cc2)[C@H]2CN(Cc3ccncc3)CCCCN12	T cruzi growth-1 97 (no result: IDH1 mut inh) | T cruzi growth-2 105 | T cruzi growth-3 inactive | NIH3T3 tox 46 | 3T3 cytotox 2 102
O=C(NCc1ccco1)C1CC(c2ccccc2Cl)=NO1 (stereo not given)	none (no result: KDM4C inh, T cruzi growth-1)
O=C(Nc1ccc(F)cc1)N1CCCCN2[C@H](CO)[C@@H](c3ccc(-c4ccccc4F)cc3)[C@@H]2C1	T cruzi growth-1 112 (no result: KDM4C inh, IDH1 mut inh) | T cruzi growth-2 101 | T cruzi growth-3 104 | NIH3T3 tox inactive | 3T3 cytotox 2 104
Cc1ccc(S(=O)(=O)N(C)C[C@H]2OCCCC[C@@H](C)Oc3ccc(NC(=O)Nc4ccc5c(c4)OCO5)cc3C(=O)N([C@@H](C)CO)C[C@H]2C)cc1	none (no result: T cruzi growth-1)
COc1cccc(S(=O)(=O)N(C)C[C@H]2Oc3ncc(C#CC(C)C)cc3C(=O)N([C@@H](C)CO)C[C@@H]2C)c1	T cruzi growth-1 114 | T cruzi growth-2 inactive | T cruzi growth-3 inactive | NIH3T3 tox inactive | 3T3 cytotox 2 inactive
COc1ccc(S(=O)(=O)Nc2ccc3c(c2)C(=O)N([C@H](C)CO)C[C@H](C)[C@@H](CN(C)S(=O)(=O)c2cccs2)OCCCC[C@H](C)O3)cc1	none (no result: IDH1 mut inh)
C[C@@H]1CCCCO[C@@H](CN(C)S(=O)(=O)c2ccc(Cl)cc2)[C@H](C)CN([C@H](C)CO)C(=O)c2cc(NC(=O)Nc3ccc4c(c3)OCO4)ccc2O1	T cruzi growth-1 106 (no result: IDH1 mut inh) | T cruzi growth-2 106 | T cruzi growth-3 112 | NIH3T3 tox inactive | 3T3 cytotox 2 inactive
C[C@@H]1CN([C@@H](C)CO)C(=O)c2c(c3ccccc3n2C)-c2ccccc2CO[C@H]1CN(C)C(=O)Nc1ccnc(N2CCOCC2)c1	none (no result: IDH1 mut inh, T cruzi growth-1)
Cc1cc(N(CC(=O)Nc2ccc3c(c2)OCCO3)S(C)(=O)=O)ccc1Br	none (no result: KDM4C inh, T cruzi growth-1)
C[C@H]1CN([C@@H](C)CO)C(=O)c2cccc(NC(=O)Nc3ccc(C(F)(F)F)cc3)c2O[C@@H]1CN(C)Cc1ccc2c(c1)OCO2	none (no result: KDM4C inh, IDH1 mut inh)
Cc1noc(C)c1S(=O)(=O)N(C)C[C@H]1OCCCC[C@H](C)Oc2ccc(NC(=O)Nc3ccc(C(F)(F)F)cc3)cc2C(=O)N([C@H](C)CO)C[C@H]1C	none (no result: IDH1 mut inh)
CCN(CC(=O)O)S(=O)(=O)c1ccc(Br)cc1	none (no result: KDM4C inh, T cruzi growth-1)
